Our source for the Activity, IC50 and inhibition values is ChEMBL document CHEMBL1641479, “2-Substituted (S)-2-(3,3-dimethyl-1-oxo-10,10a-dihydroimidazo[1,5-b]isoquinolin-2(1H,3H,5H)-yl)acetic acids: Conformational prediction, synthesis, anti-thrombotic and vasodilative evaluation” (Bioorg Med Chem, 2011).

For orientation: IC50 means the concentration that inhibits the measured activity by half. A word on the inhibition: it is how much of the control response was suppressed.

Values joined by “and” are separate entries in the source; they are usually repeats but may differ in a detail not shown here. Identical values can stand only once.

Test [1] relates to Aorta. Briefly: Inhibition of noradrenaline-induced contraction in Wistar rat thoracic aortic ring assessed as vasorelaxant activity at 300 uM treated after noradrenaline challenge. The test is classed as functional. Further details: scale not given: the % may be the effect or the level left. Summed up:
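Male Wistar rats, 250–300 g, were decapitated and aortic strips were mounted in 37 °C Krebs solution (pH 7.4) gassed with 95% O2/5% CO2, connected to a tension transducer. Strips were contracted with 59 µM noradrenaline, washed, stabilised 30 min, then re-contracted with 59 µM noradrenaline. At peak contraction, compound in ethanol or ethanol alone was added and relaxation was recorded.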

A short description of test [2]: Antiplatelet activity against pig platelet assessed as inhibition of thrombin-induced platelet aggregation by spectrophotometry. The test is classed as functional, cell-based. As to conditions: Sus scrofa. Summed up:
(§1)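 Pig blood (six pigs) spun 1000 rpm 10 min for PRP, then 1500 rpm 10 min for PPP; PRP adjusted to 2×10^8 platelets/mL with autologous PPP. Compound (final 100 µM to 1 nM, diluted in NS from DMSO/NS stock) or NS added, then inducer at final PAF 0.1 µM, ADP 10 µM, AA 350 µM or thrombin 0.1 U/mL.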

For test [3], the system named is Rattus norvegicus. Briefly: Antithrombotic activity in Wistar rat assessed as thrombus weight at 1 nmol/kg, iv (reference value: 22.09 +/- 3.33 mg). The test is classed as functional.
Test [4] deals with Rattus norvegicus. The experiment in a line: Antithrombotic activity in Wistar rat assessed as thrombus weight at 100 nmol/kg, iv (reference value: 22.09 +/- 3.33 mg). The test is classed as functional.
Test [5] in a line: Antiplatelet activity against pig platelet assessed as inhibition of arachidonic acid-induced platelet aggregation by spectrophotometry. The test is classed as functional, cell-based. As to conditions: Sus scrofa. Summed up: as §1
In test [6] the test system is Rattus norvegicus. Briefly: Antithrombotic activity in iv dosed Wistar rat assessed as decrease in thrombus weight. The test is classed as functional, organism-based.
Test [7] in a line: Antiplatelet activity against pig platelet assessed as inhibition of PAF-induced platelet aggregation by spectrophotometry. The test is classed as functional, cell-based. The conditions noted are these: Sus scrofa. Summed up:
as §1

In test [8] the test system is Rattus norvegicus. Briefly: Antithrombotic activity in Wistar rat assessed as thrombus weight at 10 nmol/kg, iv (reference value: 24.09 +/- 2.33 mg). The test is classed as functional.
Test [9] can be described thus: Antiplatelet activity against pig platelet assessed as inhibition of ADP-induced platelet aggregation by spectrophotometry. The test is classed as functional, cell-based. As to conditions: Sus scrofa. Put shortly: as §1
Test [10] relates to Rattus norvegicus. The experiment in a line: Antithrombotic activity in Wistar rat assessed as thrombus weight at 167 umol/kg, iv (reference value: 24.09 +/- 2.33 mg). The test is classed as functional.
Test [11] deals with Rattus norvegicus. The experiment in a line: Antithrombotic activity in Wistar rat assessed as thrombus weight at 167 umol/kg, iv (reference value: 25.99 +/- 2.41 mg). The test is classed as functional.
The subject of test [12] is Rattus norvegicus. The experiment in a line: Antithrombotic activity in Wistar rat assessed as thrombus weight at 15 umol/kg, iv (reference value: 28.54 +/- 2.62 mg). The test is classed as functional.
For test [13], the system named is Rattus norvegicus. The experiment in a line: Antithrombotic activity in Wistar rat assessed as thrombus weight at 167 umol/kg, iv (reference value: 28.54 +/- 2.62 mg). The test is classed as functional.
The test system of test [14] is Rattus norvegicus. The experiment in a line: Antithrombotic activity in Wistar rat assessed as thrombus weight at 15 umol/kg, iv (reference value: 24.09 +/- 2.33 mg). The test is classed as functional.
The test system of test [15] is Rattus norvegicus. The experiment in a line: Antithrombotic activity in Wistar rat assessed as thrombus weight at 15 umol/kg, iv (reference value: 25.99 +/- 2.41 mg). The test is classed as functional.
Test [16] in a line: Antiplatelet activity against pig platelet assessed as inhibition of arachidonic acid-induced platelet aggregation at 10 uM by spectrophotometry. The test is classed as functional. As to conditions: Sus scrofa. Put shortly: as §1
Test [17] in a line: Antiplatelet activity against pig platelet assessed as inhibition of ADP-induced platelet aggregation at 10 uM by spectrophotometry. The test is classed as functional. The conditions noted are these: Sus scrofa. Summed up: as §1
A short description of test [18]: Antiplatelet activity against pig platelet assessed as inhibition of thrombin-induced platelet aggregation at 10 uM by spectrophotometry. The test is classed as functional. As to conditions: Sus scrofa. Put shortly:
as §1

A short description of test [19]: Antiplatelet activity against pig platelet assessed as inhibition of PAF-induced platelet aggregation at 10 uM by spectrophotometry. The test is classed as functional. As to conditions: Sus scrofa. Put shortly: as §1

For `CC(C)C[C@@H](C(=O)O)N1C(=O)[C@@H]2Cc3ccccc3CN2C1(C)C`, the Activity is 30.14% in test [1]; 20.67 mg in test [3]; 10.02 mg in test [4]; 12.99 mg and 13.79 mg in test [8]. For the same compound, the 50% inhibitory concentration (IC50) worked out at 599 nM in [2], 287 nM in test [5], 515 nM in [7] and 171 nM in [9]. Besides, in test [6], the inhibition entry is “Dose-dependent effect”.
Take `CC1(C)N(CC(=O)O)C(=O)[C@@H]2Cc3ccccc3CN21`: the Activity in test [1] is 21.11%; in [8], 14.39 mg and 13.89 mg. For the same compound, the IC50 is 604 nM in [2], 290 nM in [5], 519 nM in test [7] and 173 nM in [9].
Consider `CC(=O)Oc1ccccc1C(=O)O` [ASPIRIN], for which the Activity in test [10] is 13.22 mg; in test [11], 15.01 mg; in test [12], 27.6 mg; in test [13], 13.22 mg.
With `CC1(C)N2Cc3ccccc3C[C@H]2C(=O)N1[C@@H](Cc1ccccc1)C(=O)O`, the figures for the Activity in test [1] and in test [8] were 26.61% and 13.27 mg, respectively. Further, the IC50 in test [2] came out at 578 nM; in test [5], 277 nM; in [7] it was 496 nM; in [9], 163 nM.
As for `O=C(O)[C@@H]1Cc2ccccc2CN1`, the Activity in [14] was determined as 22.01 mg; in test [15], 22.22 mg. The inhibition at 10 µM in [16] was 10.4%; in test [17], 10.7%; in test [18] it was 14.5%; in [19], 13.5%. The IC50 came out at 980 nM in test [2], 481 nM in test [5], 944 nM in test [7] and 542 nM in [9].
Take `C[C@@H](C(=O)O)N1C(=O)[C@@H]2Cc3ccccc3CN2C1(C)C`: the Activity in test [1] is recorded as 8.41%; in test [8], 15.45 mg. Also, the IC50 in test [2] is 677 nM; in test [5], 324 nM; in [7], 576 nM; in test [9], 200 nM.
